In publication PMC6044135 (Indian Journal of Pharmacology, 2018):

Key:
[1] = Tissue distribution of Cr; assay type: in vivo, Sprague-Dawley rat; conditions: oral gavage; for level of Cr in brain / level of Cr in heart / level of Cr in kidney / level of Cr in liver / level of Cr in lung / level of Cr in spleen: at 12 h
Procedure, shortened: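 Male and female SD rats were dosed by oral gavage and killed under anhydrous diethyl ether anaesthesia at 0.25–48 h postdose. Heart, liver, spleen, lung, kidneys and brain were collected, wet-digested as for serum, and Cr measured by simultaneous ICP-OES. Results given per g tissue.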

[2] = tested on: rats with type 2 diabetes; conditions: cited from earlier work
diabetic mice = conditions: cited from earlier work
[3] = cited from earlier work
[4] = Pharmacokinetics of serum Cr after oral gavage; assay type: in vivo, Sprague-Dawley rat; conditions: for serum concentration of Cr: at 1.5 h
Procedure, shortened: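 SD rats (180 ± 10 g, male and female, 10/group) received 20 μg Cr/kg bw either by gavage after a 12 h fast or via the caudal vein. Blood was drawn retro-orbitally into heparinized tubes at 0–72 h, over 21 time points. Serum (10,000 g, 10 min, 4°C) was wet-digested, 0.1 mL in nitric/perchloric acid (1:4, v/v), and Cr read by simultaneous ICP-OES. Compartment model chosen by AIC and F-test.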

[5] = Faeces distribution of Cr; assay type: in vivo, Sprague-Dawley rat; conditions: oral gavage, 20 μg Cr/kg bw; for feces concentration of Cr: at 5 h
[6] = cited from earlier work; remark: listed apart in the source
Bioavailability analysis = assay type: in vivo, Sprague-Dawley rat; conditions: for absolute bioavailability (FAB): AUCig × 100%/AUCiv; for relative bioavailability (FRB): oral, AUC chromium malate × 100%/AUC chromium picolinate
Procedure, shortened: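 AUCs came from compartment-model fits of serum Cr–time data in SD rats of each sex. Dosing was 20 μg Cr/kg bw by oral gavage or caudal-vein injection. Relative bioavailability = AUC of test compound ×100%/AUC of chromium picolinate, both oral. Absolute bioavailability = AUC intragastric ×100%/AUC IV.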

[7] = cited from earlier work; remark: listed apart in the source
[8] = may be caused by the ligand (picolinate); cited from earlier work
[9] = cited from earlier work; remark: listed apart in the source
[10] = intraperitoneal administration, ref 32 (Kirman et al.); cited from earlier work

## O=C(O)CC(O)C(=O)O.O=C(O)CC(O)C(=O)O.O=C(O)CC(O)C(=O)O.[Cr].[Cr] (stereo not drawn) [Chromium malate, chromium malate]
[1]; female rats
  level of Cr in brain: 0.6 µg/g
  level of Cr in heart: 0.50 µg/g
  level of Cr in kidney: 0.78 µg/g
  level of Cr in liver: 0.60 µg/g
  level of Cr in lung: 0.49 µg/g
  level of Cr in spleen: 0.40 µg/g
[1]; male and female rats
  tissue distribution of Cr in comparison with control (male and female) groups: no notable change
[1]; male rats
  level of Cr in brain: 0.67 µg/g
  level of Cr in heart: 0.52 µg/g
  level of Cr in kidney: 0.84 µg/g
  level of Cr in liver: 0.61 µg/g
  level of Cr in lung: 0.52 µg/g
  level of Cr in spleen: 0.40 µg/g
[2]
  FBG level and insulin resistance: could improve FBG level and insulin resistance
Diabetic mice
  blood glucose level: could improve blood glucose level
[3]
  oxidative DNA damage: no oxidative DNA damage
[4]; 20 μg Cr/kg bw, sex not split
  Tmax of serum concentration of Cr: 1.5 h
[4]; female rats, 20 μg Cr/kg bw
  serum concentration of Cr: 4.76 ± 0.55 µg/mL
[4]; male rats, 20 μg Cr/kg bw
  serum concentration of Cr: 4.63 ± 0.37 µg/mL
[4]; male rats, P ≤ 0.05
  AUC0→∞ compared with chromium picolinate: higher
[4]; rats of the same sex, P < 0.05
  MRT compared with chromium picolinate group: significantly higher
[5]; female rats
  feces concentration of Cr: 0.47 ± 0.04 µg/g
[5]; male rats
  feces concentration of Cr: 0.50 ± 0.06 µg/g
[5]; same gender rats
  feces concentration of Cr in comparison with chromium picolinate group: no notable change
[6]
  90-day repeated dose oral toxicity and reproductive toxicity: no remarkable influence
Bioavailability analysis; female rats
  absolute bioavailability (FAB): 113.28% ± 1.72%
  relative bioavailability (FRB): 105.28% ± 1.62%
Bioavailability analysis; male rats
  absolute bioavailability (FAB): 111.80% ± 1.81%
  relative bioavailability (FRB): 115.73% ± 2.03%
[7]
  toxicity in the acute toxicity study and subacute toxicity study: nontoxic

## O=C([O-])c1ccccn1.O=C([O-])c1ccccn1.O=C([O-])c1ccccn1.[Cr+3] [Chromium picolinate, chromium picolinate]
[8]
  genotoxicity, cytotoxicity, and tumorigenesis: had shown the genotoxicity, cytotoxicity, and tumorigenesis

## O=C([O-])c1cccnc1.O=C([O-])c1cccnc1.O=C([O-])c1cccnc1.[Cr+3] [chromium nicotinate]
[9]
  solubility: poor solubility

## [Cl][Cr]([Cl])[Cl] [chromium trichloride]
[10]
  order of chromium level in mouse organs: liver > kidney > pancreas > spleen > testes > lungs > heart > brain
